{"source": "paper PMC3285107", "about": "(ACS medicinal chemistry letters, 2012)", "key": {"RGS4": {"test_system": "RGS4", "sequence (P49798 whole entry)": "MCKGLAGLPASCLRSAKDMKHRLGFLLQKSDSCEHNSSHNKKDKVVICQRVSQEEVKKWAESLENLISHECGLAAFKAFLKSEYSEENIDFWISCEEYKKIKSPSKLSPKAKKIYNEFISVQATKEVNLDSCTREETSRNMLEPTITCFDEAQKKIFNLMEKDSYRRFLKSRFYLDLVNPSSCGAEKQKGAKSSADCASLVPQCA", "test": "FCPIA: inhibition of Gαo binding to RGS4", "conditions": "for activity at RGS4: result in words", "in_short": "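Primary FCPIA screen for inhibition of Gαo binding to RGS4, run in parallel against RGS8, its closest sequence relative, to assess selectivity. IC50 values are averages of two independent experiments. Calculated ΔpIC50 mean error: 0.2 for RGS4, 0.14 for RGS8.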"}, "[1]": {"test_system": "M3 muscarinic receptors in HEK293T cells", "test": "Carbachol-stimulated Ca2+ transient", "assay_type": "cell-based", "conditions": "compound 10 μM, carbachol 10 nM, HEK cells with human M3 receptor", "in_short": "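HEK-293 cells stably expressing human M3 muscarinic receptor, plated overnight, then loaded with Fluo4-NW for 30 min at 37 °C. Test compound added at 10 μM (1% DMSO). After […] minutes, baseline fluorescence read on a plate reader. Carbachol (10 nM final) injected, and the rise in intracellular Ca2+ expressed as percentage of baseline Ca2+ level.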"}, "cysteine protease papain": {"test_system": "cysteine protease papain", "conditions": "result in words; cited from earlier work"}, "Aqueous solubility": {"test": "Aqueous solubility", "assay_type": "physicochemical", "conditions": "result in words"}}, "note": "“Also recorded” adds a separate entry of the source.", "data": [{"smiles": "Cc1ccc(-n2sc(=O)n(Cc3ccc(Cl)cc3)c2=O)cc1", "note": "[compound 3]", "values": [{"measurement": "selectivity for RGS4 versus RGS8", "setting": "RGS4", "value": "> 1000", "unit": "fold"}]}, {"smiles": "Cc1ccc(Cn2sc(=O)n(Cc3ccccc3)c2=O)cc1", "note": "[2i]", "values": [{"measurement": "selectivity for RGS4 versus RGS8", "setting": "RGS4", "value": "near three orders of magnitude"}]}, {"smiles": "COc1ccc(Cn2c(=O)sn(-c3ccc(C)cc3)c2=O)cc1", "note": "[compound 7]", "values": [{"measurement": "selectivity for RGS4 versus RGS8", "setting": "RGS4", "value": "> 1000", "unit": "fold"}]}, {"smiles": "Cc1ccc(-n2sc(=O)n(Cc3cccc(Cl)c3)c2=O)cc1", "note": "[compound 5]", "values": [{"measurement": "selectivity for RGS4 versus RGS8", "setting": "RGS4", "value": "> 1000", "unit": "fold"}]}, {"smiles": "Cc1ccc(C2=CC(=O)N(Cc3ccccc3)C2=O)cc1", "note": "[compound 15]", "values": [{"measurement": "activity at RGS4", "setting": "RGS4", "value": "neither 14 or 15 displayed activity"}]}, {"smiles": "Cc1ccc(CN2C(=O)CN(c3ccc(C)cc3)C2=O)cc1", "note": "[compound 14]", "values": [{"measurement": "activity at RGS4", "setting": "RGS4", "value": "neither 14 or 15 displayed activity"}]}, {"smiles": "Cc1ccc(Cn2sc(=O)n(Cc3ccc(F)cc3)c2=O)cc1", "note": "[1i]", "values": [{"measurement": "selectivity for RGS4 versus RGS8", "setting": "RGS4", "value": "near three orders of magnitude"}]}, {"smiles": "Cc1ccc(-n2sc(=O)n(Cc3ccc(F)cc3)c2=O)cc1", "note": "[1a]", "values": [{"measurement": "effect on carbachol-induced Ca2+ transient", "setting": "[1]", "value": "nearly completely abolished"}, {"measurement": "inhibition of papain", "setting": "cysteine protease papain", "value": "failing to inhibit"}]}, {"smiles": "Cc1ccc(Cn2c(=O)sn(-c3ccc(C)cc3)c2=O)cc1", "note": "[compound 4]", "values": [{"measurement": "selectivity for RGS4 versus RGS8", "setting": "RGS4", "value": "> 1000", "unit": "fold"}]}, {"smiles": "CCCCn1c(=O)sn(CC)c1=O", "note": "[11b]", "values": [{"measurement": "effect on carbachol-induced Ca2+ transient", "setting": "[1]", "value": "no effect; also recorded: no calcium transient"}, {"measurement": "aqueous solubility", "setting": "Aqueous solubility", "value": "high solubility; also recorded: excellent aqueous solubility"}]}, {"smiles": "CCn1sc(=O)n(CCOC)c1=O", "note": "[compound 13]", "values": [{"measurement": "selectivity for RGS4 versus RGS8", "setting": "RGS4", "value": "> 600", "unit": "fold"}, {"measurement": "effect on carbachol-induced Ca2+ transient", "setting": "[1]", "value": "no effect"}, {"measurement": "aqueous solubility", "setting": "Aqueous solubility", "value": "further improved solubility"}]}]}
